Bioassay records from PubChem BioAssay.
This is a sample that favours compounds with a hit; in the whole collection about 5.8% have one here.
Pf Dd2 inh: P. falciparum Dd2 growth inhibitors, primary screen, SYBR Green fluorescence, single dose replicates | 72 h; active compounds read low | activity change, % at 10 µM | actives 2.3% (n = 94,000) | AID 1159554, 2015; in the data active means activity change below about -80%; inconclusive means no clear call, values can overlap the other calls
T cruzi growth-1: T. cruzi intracellular proliferation inhibitors, primary screen, cell-based, beta-gal Tulahuen parasites, NIH3T3 host, luminescence | T. cruzi beta-gal in NIH3T3, GalScreen luminescence, 90 h | inhibition, % at 8.34 µM | actives 5.9% (n = 77,000) | AID 624255, 2012;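 active means mean inhibition above about 93%, with at least 55% of replicates each passing it, limit read from the data, passing the limit was not always enough; inconclusive means only one of those two conditions holds; inactive means neither condition holds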
GASC1 inh: inhibitors of GASC-1 (KDM4C) histone demethylase, primary screen, biochemical, single concentration HTS | Lysine-specific demethylase 4C (Homo sapiens), Q9H3R0 | GST-KDM4C 2-372, H3K9me3 peptide, LANCE TR-FRET | inhibition, % at 12.5 µM | actives 0.15% (n = 96,000) | AID 720574, 2013;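 active means mean replicate inhibition above about 25%, with at least 55% of replicates also reaching it, limit read from the data, passing the limit was not always enough; inconclusive means only one of those two conditions met; inactive means neither condition met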
Target sequence (Q9H3R0 2-372 limits assumed): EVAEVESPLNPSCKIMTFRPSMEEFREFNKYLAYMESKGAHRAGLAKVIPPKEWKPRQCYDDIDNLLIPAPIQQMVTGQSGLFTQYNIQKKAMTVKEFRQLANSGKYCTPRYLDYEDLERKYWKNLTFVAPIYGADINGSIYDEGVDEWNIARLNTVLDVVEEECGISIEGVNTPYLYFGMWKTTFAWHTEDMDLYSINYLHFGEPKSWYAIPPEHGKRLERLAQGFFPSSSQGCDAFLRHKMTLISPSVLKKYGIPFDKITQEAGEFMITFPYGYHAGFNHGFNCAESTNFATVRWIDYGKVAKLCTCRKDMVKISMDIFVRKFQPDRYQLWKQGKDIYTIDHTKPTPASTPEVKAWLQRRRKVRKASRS
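System – N-terminal GST-fused human GASC-1 (KDM4C) fragment, residues 2-372 · Input – enzyme final amount 10 nM · Technique – LANCE TR-FRET, Eu antibody, ULight-streptavidin, EDTA, ex 340 nm, em 618/671 nm · Medium – HEPES buffer, pH 7.5, plus ascorbate · Incubation – enzyme reaction 30 min, then detection 60 min, both room temperature · Reagent – H3K9me3 peptide with Fe(II)/2OG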
IDH1 R132H inh: inhibitors of IDH1 R132H reductase, primary screen, biochemical, plate reader, single point; inhibition, % at 10 µM; AID 624101, 2012; actives 0.18% (n = 70,000); Isocitrate dehydrogenase [NADP] cytoplasmic (Homo sapiens), O75874; diaphorase/resazurin fluorescence, 60 min; in the data active means inhibition above about 34%; inconclusive means no clear call, values can overlap the other calls; inactive means below about 11%;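 further: 0% = DMSO and 100% = no enzyme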
Target sequence (O75874 whole entry R132H): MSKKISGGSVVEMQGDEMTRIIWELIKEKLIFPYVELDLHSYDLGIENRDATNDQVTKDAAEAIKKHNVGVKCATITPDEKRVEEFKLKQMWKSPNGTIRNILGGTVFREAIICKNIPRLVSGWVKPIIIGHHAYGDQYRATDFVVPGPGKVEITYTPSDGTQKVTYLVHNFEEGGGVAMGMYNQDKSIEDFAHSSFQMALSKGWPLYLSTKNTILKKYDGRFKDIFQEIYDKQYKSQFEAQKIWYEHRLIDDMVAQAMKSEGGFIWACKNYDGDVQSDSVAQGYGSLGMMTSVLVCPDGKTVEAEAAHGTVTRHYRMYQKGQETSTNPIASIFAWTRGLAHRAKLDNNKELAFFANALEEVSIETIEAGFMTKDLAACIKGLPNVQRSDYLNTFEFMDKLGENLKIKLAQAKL
T cruzi growth-2: T. cruzi intracellular proliferation inhibitors, confirmation, cell-based, NIH3T3 host, beta-gal parasite, luminescence, cherry-pick; actives 72% (n = 5,600); inhibition, % at 8.35 µM; T. cruzi beta-gal in NIH3T3, GalScreen luminescence, 90 h; shares compounds with T cruzi growth-1;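 active means mean replicate inhibition above about 95% and at least 55% of replicates individually reaching it, limit read from the data; inconclusive means only one of the two criteria is met; inactive means neither criterion is met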
T cruzi growth-3: inhibitors of intracellular T. cruzi replication, confirmation, NIH3T3 host cells, beta-gal parasites, cherry-pick, set 2; actives 21% (n = 5,600); shares compounds with T cruzi growth-1; T. cruzi beta-gal in NIH3T3, GalScreen luminescence, 90 h; AID 651740, 2012; inhibition, % at 2.09 µM;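 active means mean inhibition above about 95%, with at least 55% of replicates also reaching it, limit read from the data; inconclusive means meets just one of the two conditions; inactive means meets neither condition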;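 further: plate controls were neutral control median for no effect and positive control median for full effect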
3T3 cytotox: cytotoxicity in mouse NIH/3T3 fibroblasts, confirmation, cytotoxicity control for T. cruzi proliferation inhibitor project, cell-based, cherry-pick, single point; cytotoxicity (signal decrease), % at 8.35 µM; shares compounds with T cruzi growth-1; actives 14% (n = 5,600); NIH/3T3 viability, CellTiter-Glo ATP luminescence, 90 h; AID 651742, 2012;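 active means mean signal decrease across replicates above about 35% based on untreated-well scatter, with enough replicates individually passing, limit read from the data; inconclusive means no rule stated though some were filed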;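 further: 0% = median of neutral control wells and 100% = median of positive control wells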
3T3 cytotox 2: NIH/3T3 fibroblast cytotoxicity, confirmation, cytotoxicity control, cell-based, cherry-pick, single point, set 2 | shares compounds with T cruzi growth-1 | NIH/3T3 viability, CellTiter-Glo ATP luminescence, 90 h | inhibition, % at 24.9 µM | actives 56% (n = 5,600);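 active means mean loss of cell viability signal at or above a set limit, and enough replicates individually reaching it; inconclusive means meets only the mean limit or only the replicate share; inactive means meets neither condition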;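 further: 0% = median of neutral control wells and 100% = median of positive control wells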
The depositor's hits bear a star; ? = inconclusive; nt = no result given; ! = not active in a repeat.

SMILES | Pf Dd2 inh | T cruzi growth-1 | GASC1 inh | IDH1 R132H inh | T cruzi growth-2 | T cruzi growth-3 | 3T3 cytotox | 3T3 cytotox 2
COc1ccccc1-c1ccc2c(c1)O[C@H](CN(C)S(=O)(=O)c1ccc(F)cc1)[C@H](C)CN([C@H](C)CO)S2(=O)=O | -37 | 102* | -1 | 0 | 103* | 84 | 29 | 43*
CC(C)CC#Cc1ccc2c(c1)O[C@H](CN(C)C(=O)c1ccccc1)[C@H](C)CN([C@@H](C)CO)S2(=O)=O | -54 | 118* | -3 | 0 | 104* | 98* | 22 | 106*
C[C@H]1CN([C@@H](C)CO)S(=O)(=O)c2ccc(-c3ccncc3)cc2O[C@H]1CN(C)C(=O)Nc1ccc(F)cc1 | -25 | 92 | 0 | 1 | nt | nt | nt | nt
COc1ccc2cc1/C=C\NC(=O)C(Cc1ccccc1)NC(=O)C1C(CCN1C(=O)C(NC(=O)C(C)N(C)C)C(C)C)O2 (stereo not given) | nt | nt | nt | 0 | nt | nt | nt | nt
C[C@H](CO)N1C[C@H](C)[C@H](CN(C)C(=O)Nc2ccc3c(c2)OCO3)Oc2ncc(C#Cc3ccc(C(F)(F)F)cc3)cc2C1=O | -60 | ? | -1 | 2 | 100* | ? | 26 | 106*
C[C@H]1CCCCO[C@H](CN(C)Cc2ccc(Cl)c(Cl)c2)[C@@H](C)CN([C@@H](C)CO)C(=O)c2cc(NC(=O)Nc3ccc(F)cc3)ccc2O1 | -34 | 102* | -2 | nt | 95* | 112* | 2 | 7
CCS(=O)(=O)N1CCCCN2[C@@H](CO)[C@@H](c3ccc(-c4ccccc4F)cc3)[C@@H]2C1 | -43 | 106* | -2 | nt | 90 | 16 | 11 | 57*
COc1ccc(S(=O)(=O)N(C)C[C@@H]2OCCCC[C@H](C)Oc3ccc(NC(=O)C4CCCCC4)cc3C(=O)N([C@H](C)CO)C[C@H]2C)cc1 | -86* | 99* | 0 | 1 | 64 | 39 | 20 | ?
Cc1ccc(Cl)cc1NC(=O)CC(C(=O)O)N1CCNCC1 (stereo not given) | nt | nt | nt | 0 | nt | nt | nt | nt
COc1cc(Cc2nnc(C(=O)NC(C)C)o2)cc(OC)c1OC | nt | nt | nt | 0 | nt | nt | nt | nt
COc1ccc(S(=O)(=O)N2CC[C@H]3[C@@H](CO)N(C)c4ccc(C5=CCCCC5)cc4[C@H]32)cc1 | -16 | ? | 4 | nt | 90 | 108* | 10 | 70*
O=C(CSc1nc2sc3c(c2c(=O)n1C1CCCCC1)CCCC3)Nc1ccccc1 | nt | nt | nt | 3 | nt | nt | nt | nt
COc1cccc(S(=O)(=O)N2C[C@@H]3N[C@H](C2)C3c2ccc(-c3cccc(C)c3)cc2)c1 (stereo not given in full) | 11 | nt | 5 | nt | nt | nt | nt | nt
COc1ccc(S(=O)(=O)N(C)C[C@@H]2Oc3cc(-c4ccccc4OC)ccc3S(=O)(=O)N([C@@H](C)CO)C[C@H]2C)cc1 | ? | 125* | 0 | nt | 106* | 87 | ? | 51*
C[C@H](CO)N1C[C@H](C)[C@H](CN(C)S(=O)(=O)c2ccc(Cl)cc2)Oc2ccc(NS(=O)(=O)c3ccc(F)cc3)cc2C1=O | -34 | ? | -2 | 0 | 98* | 45 | 40* | ?
C[C@@H]1CCCCO[C@H](CN(C)Cc2ccccc2)[C@H](C)CN([C@H](C)CO)C(=O)c2cc(NS(=O)(=O)c3ccccc3)ccc2O1 | -58 | 101* | 1 | 2 | 98* | 79 | -8 | 41*
CCc1c(C)sc(NC(=O)COc2ccc(Cl)cc2)c1C(N)=O | nt | nt | nt | 0 | nt | nt | nt | nt
C[C@@H]1CN([C@@H](C)CO)S(=O)(=O)c2ccc(C3=CCCCC3)cc2O[C@H]1CN(C)C(=O)C1CCCCC1 | -46 | 118* | 0 | 6 | 104* | 45 | 9 | 96*
CCCC#Cc1ccc([C@@H]2[C@@H](C#N)N(C(=O)C3CCOCC3)[C@H]2CO)cc1 | -23 | 63 | -1 | nt | nt | nt | nt | nt
COc1ccc(C#Cc2ccc([C@@H]3[C@@H](CO)N4CCCCN(Cc5ccncc5)C[C@H]34)cc2)cc1 | -74 | ? | 2 | nt | 100* | ? | 89* | 105*
COc1ccccc1S(=O)(=O)N(C)C[C@H]1OCc2ccccc2-c2c(n(C)c3ccccc23)C(=O)N([C@@H](C)CO)C[C@H]1C | -68 | 51 | 0 | -2 | nt | nt | nt | nt
CC(=O)Nc1ccc(NC(=O)CN(c2cccc(Br)c2)S(C)(=O)=O)cc1 | nt | nt | nt | 0 | nt | nt | nt | nt
O=C(C[C@H]1CC[C@H]2[C@@H](COC[C@@H](O)CN2Cc2ccc3c(c2)OCO3)O1)Nc1ccccc1 | -9 | 71 | 1 | nt | nt | nt | nt | nt
COc1ccc(OCC(=O)Nc2cc(OC)c(Cl)cc2OC)cc1 | nt | nt | nt | 0 | nt | nt | nt | nt
CCc1ccc(OCC(=O)Nc2ccccc2-c2nc3ccccc3s2)cc1 | nt | nt | nt | 0 | nt | nt | nt | nt
SMILES | Pf Dd2 inh | T cruzi growth-1 | GASC1 inh | IDH1 R132H inh | T cruzi growth-2 | T cruzi growth-3 | 3T3 cytotox | 3T3 cytotox 2
OC[C@H]1[C@H](c2ccc(-c3cccc(F)c3)cc2)[C@H]2CN(Cc3cncnc3)CCCCN21 | -22 | 94* | 1 | nt | 92 | -5 | 15 | 105*
COC(=O)CCSc1nc2sc3c(c2c(=O)n1-c1cccc(C)c1)CC(C)(C)OC3 | nt | nt | nt | 2 | nt | nt | nt | nt
C/C=C/c1cnc2c(c1)C(=O)N([C@H](C)CO)C[C@H](C)[C@@H](CN(C)Cc1ccccc1F)O2 | -8 | nt | 1 | -1 | nt | nt | nt | nt
C[C@@H]1CCCCO[C@H](CN(C)C(=O)C2CCCCC2)[C@@H](C)CN([C@H](C)CO)C(=O)c2cc(N(C)C)ccc2O1 | -3 | 103*! | 2 | 0 | 52 | 32 | 8 | -9
C[C@@H]1CN([C@@H](C)CO)C(=O)c2cc(NC(=O)Nc3ccccc3)ccc2O[C@@H](C)CCCCO[C@H]1CN(C)CC1CCCCC1 | -75 | 97* | -1 | 2 | 23 | 8 | -1 | 4
COc1ccc(NC(=O)Nc2ccc3c(c2)C(=O)N([C@@H](C)CO)C[C@H](C)[C@@H](CN(C)S(=O)(=O)c2ccc(C)cc2)OCCCC[C@@H](C)O3)cc1 | -83* | 97* | 0 | 0 | 111* | 52 | -18 | 8
